Results from ChEMBL document CHEMBL3120138, “Glucocorticoid receptor modulators informed by crystallography lead to a new rationale for receptor selectivity, function, and implications for structure-based design” (J Med Chem, 2014).
Each block holds one molecule with its values, some of them ahead of it. The source made the active and inactive calls. No cut-off for these calls is given here.

What was measured:
Rattus norvegicus [1] = assay: Antiinflammatory activity in po dosed Lewis rat collagen-induced arthritis model assessed as reduction in ankle diameter administered for 15 days measured during compound dosing; assay type: functional, organism-based
Procedure, shortened: (§1)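 Female Lewis rats received collagen injected at the tail base, and disease developed over 14 d. Responding rats (groups of n = 10) were then dosed orally once daily for the next 15 d. Ankle/paw diameter was measured throughout the live phase and summarised as AUC. Hindpaw histology was scored blind from 0 (normal) to 5 (vehicle-level). Statistics used Student's t test vs vehicle, p < 0.01.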

[2] = Half life in Lewis rat collagen-induced arthritis model at 3 to 30 mg/kg, po after 15 days; assay type: ADME, organism-based; parameters: dose 3-30 mg/kg, route oral; conditions: in vivo
[3] = Oral bioavailability in Sprague-Dawley rat at 3 mg/kg; assay type: ADME, organism-based; conditions: in vivo
Procedure, shortened: (§2)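 Cannulated male Sprague-Dawley rats, fasted overnight, given a single 3 mpk dose at t = 0. The iv vehicle was 20% microemulsion/80% DI water and the po vehicle CMC/tween in DI water. Plasma was analysed for parent compound by LC/MS-MS, and exposure, half-life, Vd, clearance and bioavailability were calculated.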

Rattus norvegicus [4] = assay: Antiinflammatory activity in Lewis rat collagen-induced arthritis model assessed as reduction of bone resorption at 30 mg/kg, po administered for 15 days; assay type: functional, organism-based; parameters: dose 30 mg/kg; procedure, shortened: as §1
Rattus norvegicus [5] = assay: Antiinflammatory activity in Lewis rat collagen-induced arthritis model assessed as reduction of cartilage damage at 30 mg/kg, po administered for 15 days; assay type: functional, organism-based; parameters: dose 30 mg/kg; procedure, shortened: as §1
Rattus norvegicus [6] = assay: Antiinflammatory activity in Lewis rat collagen-induced arthritis model assessed as reduction of pannus at 30 mg/kg, po administered for 15 days; assay type: functional, organism-based; parameters: dose 30 mg/kg; procedure, shortened: as §1
[7] = Clearance in Sprague-Dawley rat at 3 mg/kg, iv; assay type: ADME, organism-based; parameters: dose 3 mg/kg, route intravenous; conditions: in vivo; procedure, shortened: as §2
Rattus norvegicus [8] = assay: Antiinflammatory activity in Lewis rat collagen-induced arthritis model assessed as reduction of joint inflammation at 30 mg/kg, po administered for 15 days; assay type: functional, organism-based; parameters: dose 30 mg/kg; procedure, shortened: as §1
[9] = AUC in Sprague-Dawley rat at 3 mg/kg, po; assay type: ADME, organism-based; parameters: dose 3 mg/kg, route oral; conditions: plasma; procedure, shortened: as §2
[10] = AUC in Sprague-Dawley rat at 3 mg/kg, iv; assay type: ADME, organism-based; parameters: dose 3 mg/kg, route intravenous; conditions: plasma; procedure, shortened: as §2
Rattus norvegicus [11] = assay: Antiinflammatory activity in po dosed Sprague-Dawley rat assessed as inhibition of carrageenan-induced IL-1beta secretion incubated for 2 hrs prior to carrageenan challenge measured after 5 hrs by ELISA; assay type: functional
Procedure, shortened: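 Male Sprague-Dawley rats (n = 5/group) were dosed at t = 0, and carrageenan was injected into the rear footpad at 2 h. At 5 h the animals were euthanised and the hindpaws weighed to measure edema. Paw exudate was assayed for IL-1β by ELISA.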

Progesterone receptor = molecular target: T1, Progesterone receptor (Homo sapiens, UniProt P06401); assay: Displacement of [3H]-methyltrienolone from human progesterone receptor expressed in HEK293 cells; assay type: cell-based
T1 sequence (P06401 whole entry): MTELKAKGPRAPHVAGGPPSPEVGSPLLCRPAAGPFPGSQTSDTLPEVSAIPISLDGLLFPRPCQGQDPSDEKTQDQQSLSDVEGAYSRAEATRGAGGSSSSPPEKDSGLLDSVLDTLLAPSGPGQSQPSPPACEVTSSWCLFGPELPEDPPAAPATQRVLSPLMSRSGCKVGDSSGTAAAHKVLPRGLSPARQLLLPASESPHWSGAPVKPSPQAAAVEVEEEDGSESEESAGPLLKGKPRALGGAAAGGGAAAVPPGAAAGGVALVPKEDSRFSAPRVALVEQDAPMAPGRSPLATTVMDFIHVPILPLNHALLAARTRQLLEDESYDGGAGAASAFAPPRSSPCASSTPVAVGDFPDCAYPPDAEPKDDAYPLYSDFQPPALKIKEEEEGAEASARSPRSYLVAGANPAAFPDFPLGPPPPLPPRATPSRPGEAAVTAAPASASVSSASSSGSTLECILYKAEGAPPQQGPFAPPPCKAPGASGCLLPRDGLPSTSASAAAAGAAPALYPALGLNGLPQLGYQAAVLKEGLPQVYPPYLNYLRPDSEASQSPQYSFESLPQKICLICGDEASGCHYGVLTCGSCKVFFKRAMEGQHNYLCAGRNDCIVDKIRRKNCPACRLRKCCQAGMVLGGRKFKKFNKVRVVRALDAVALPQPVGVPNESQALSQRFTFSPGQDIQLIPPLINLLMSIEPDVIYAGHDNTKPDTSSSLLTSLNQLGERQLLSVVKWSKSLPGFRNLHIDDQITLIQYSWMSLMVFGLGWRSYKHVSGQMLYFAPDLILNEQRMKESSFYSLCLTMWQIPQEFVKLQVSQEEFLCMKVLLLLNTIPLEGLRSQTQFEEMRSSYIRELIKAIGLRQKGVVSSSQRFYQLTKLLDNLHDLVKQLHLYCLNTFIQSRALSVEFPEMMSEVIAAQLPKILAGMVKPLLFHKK
Procedure, shortened: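 Competition binding used lysates of HEK293 cells overexpressing the human receptor. The tracer was ³H-aldosterone for MR and ³H-methyltrienolone for PR. Competitor was tested from 0.01 nM to 10 μM. IC50 was converted to Ki by Cheng–Prusoff. Values are means of at least three experiments, each run in triplicate.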

[12] = Half life in Sprague-Dawley rat at 3 mg/kg, iv; assay type: ADME, organism-based; parameters: dose 3 mg/kg, route intravenous; conditions: in vivo; procedure, shortened: as §2
[13] = Antiinflammatory activity in PMA-differentiated human U937 cells assessed as inhibition of LPS-induced TNFalpha production incubated for 60 mins prior to LPS challenge measured after 24 hrs; assay type: functional, cell-based; conditions: U-937
Procedure, shortened: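 U-937 cells (100 000/well) were differentiated with 20 nM PMA overnight at 37 °C, then refed with PMA-free medium. Cells were pretreated with compound for 60 min, then stimulated with LPS (stock 400 ng/mL) for 24 h at 37 °C. Secreted TNFα was measured by EIA/RIA. Ten-point half-log dilutions were used, each concentration in triplicate.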

half-life [2]: 1.4 h
bioavailability [3]: 100%
clearance [7]: 56 mL/min/kg
AUC [9]: 1300 ng·h/mL
AUC [10]: 1490 ng·h/mL
Ki (Progesterone receptor): 26.8 nM
half-life [12]: 1.4 h
IC50 [13]: 19.1 nM
Structure (SMILES): CC/C(=C1\c2ccccc2OCc2cccc(OC)c21)c1cccc(NS(C)(=O)=O)c1
Activity (Rattus norvegicus [1]): Dose-dependent effect
Activity (Rattus norvegicus [4]): Active
Activity (Rattus norvegicus [5]): Active
Activity (Rattus norvegicus [6]): Active
Activity (Rattus norvegicus [8]): Active
ED50 (Rattus norvegicus [11]): 1.7 mg/kg

Ki (Progesterone receptor): 15.5 nM
Structure (SMILES): CC/C(=C1/c2ccccc2COc2ccccc21)c1cccc(NS(C)(=O)=O)c1

Ki (Progesterone receptor): 99 nM
Structure (SMILES): CS(=O)(=O)Nc1cccc(C=C2c3ccccc3CCc3ccccc32)c1

Ki (Progesterone receptor): 6.17 nM
Structure (SMILES): C/C(=C1/c2ccccc2COc2ccccc21)c1cccc(NS(C)(=O)=O)c1
